Series [1] relates to Plasma. In words: Cmax in non-perfused Sprague-Dawley rat plasma assessed as active metabolite oseltamivir carboxylate level at 30 mg/kg, iv. Format: ADME, organism-based. More on the design: dose 30 mg/kg, route intravenous. The following applies: in vivo. The gist of the method: (§1)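 Nonfasted adult rats received 30 mg/kg in aqueous 0.9% NaCl (pH 4.0) by slow tail-vein injection over 20–30 s. Groups were sampled at 5 min and 0.25, 0.5, 1, 2, 4 and 8 h, with 4–5 rats per time point, under terminal isoflurane. Blood was taken by heart puncture and CSF from the cisterna magna. Brains were homogenized either unperfused or after transcardial saline perfusion. Samples were assayed by LC-MS/MS, and pooled composite data were analyzed noncompartmentally.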

Series [2] relates to Rattus norvegicus. In words: Volume of distribution at steady state in Sprague-Dawley rat assessed as active metabolite oseltamivir carboxylate level at 30 mg/kg, iv. Format: ADME, organism-based. More on the design: dose 30 mg/kg, route intravenous. The following applies: in vivo. In short, it runs like this:
(§2)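 Nonfasted Sprague-Dawley rats given 30 mg/kg i.v. in 0.9% NaCl pH 4.0 by tail vein over 20–30 s. Terminal sampling under isoflurane at 5 min, 0.25, 0.5, 1, 2, 4 and 8 h (4–5 rats/time): plasma, CSF, and brain homogenate, with or without saline perfusion. LC-MS/MS. t1/2, Vss and ratios from noncompartmental analysis of pooled composite concentrations.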

Series [3] deals with Plasma. In words: Cmax in perfused Sprague-Dawley rat plasma assessed as active metabolite oseltamivir carboxylate level at 30 mg/kg, iv. Format: ADME, organism-based. Further details: dose 30 mg/kg, route intravenous; call rule not given here. To be noted: in vivo. The gist of the method: as §1
The nature of series [4]: Cmax ratio in brain to plasma in non-perfused Sprague-Dawley rat at 30 mg/kg, iv. Format: ADME, organism-based. More on the design: dose 30 mg/kg, route intravenous. To be noted: brain and plasma. In short, it runs like this: as §1
Series [5] is described as follows: Cmax in non-perfused Sprague-Dawley rat brain at 30 mg/kg, iv after 0.25 hrs. More on the design: dose 30 mg/kg, route intravenous. Format: ADME, organism-based. The gist of the method: as §1
Series [6] in a line: Cmax ratio in brain to plasma in perfused Sprague-Dawley rat at 30 mg/kg, iv. Format: ADME, organism-based. Further details: dose 30 mg/kg, route intravenous. The following applies: brain and plasma. The gist of the method: as §1
Series [7] in a line: AUC ratio in brain to plasma in perfused Sprague-Dawley rat at 30 mg/kg, iv. Further details: dose 30 mg/kg, route intravenous. Format: ADME, organism-based. The following applies: brain and plasma, read-out: Ratio AUC. The gist of the method: as §1
For series [8], the system named is Plasma. The series is described as follows: Terminal half life in non-perfused Sprague-Dawley rat plasma assessed as active metabolite oseltamivir carboxylate level at 30 mg/kg, iv. More on the design: dose 30 mg/kg, route intravenous. Format: ADME, organism-based. To be noted: in vivo. The gist of the method: as §2
The nature of series [9]: AUC ratio in brain to plasma in non-perfused Sprague-Dawley rat at 30 mg/kg, iv. Format: ADME, organism-based. More on the design: dose 30 mg/kg, route intravenous. To be noted: brain and plasma, read-out: Ratio AUC. The gist of the method: as §1
Series [10] has as its target ATP-dependent translocase ABCB1 (Homo sapiens, UniProt P08183). In words: Inhibition of human MDR1-mediated digoxin permeability expressed in pig LLC-PK1 cells. Format: cell-based. The gist of the method:
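P-gp-transfected LLC-PK1 monolayers were used, with labeled digoxin (10 nM) as substrate and unlabeled oseltamivir (0.1–10 mM) added to both donor and receiver sides. Transport was bidirectional at 37°C under 5% CO2, with the acceptor side sampled up to 3 h and counted by scintillation. Three inserts were used per condition, and IC50 was derived from inhibition of digoxin transport.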

The nature of series [11]: Prodrug conversion in 42 days old female rat liver S9 fractions assessed as oseltamivir carboxylate generation rate assessed per mg of protein per min. Format: ADME, subcellular, S9 fraction. In short, it runs like this:
(§3)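 Rat brain or liver S9 (9,000 × g supernatant; 1.0 mg protein) was incubated in triplicate with 10 µM 14C-oseltamivir (final) in 100 mM Tris-HCl pH 7.4 for 30 min at 37°C. Reactions were quenched with TCA-acetonitrile, and the fraction converted to OC was measured by radioflow HPLC with fractionation. Rate was calculated as (pmol/ml substrate × fraction hydrolyzed)/(mg protein/ml × time), minus the no-protein background.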

In series [12] the target is MDR1 (P-gp, ABCB1) (Homo sapiens, UniProt P08183). In words: Activity of human MDR1-mediated permeability from apical to basolateral side in pig LLC-PK1 cells in presence of P-gp inhibitor elacridar. Format: cell-based. To be noted: LLC-PK1, with elacridar (concentration not stated), read-out: permeability. In short, it runs like this: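 P-gp-transfected LLC-PK1 monolayers received [14C]oseltamivir (0.1–10 mM) plus Lucifer yellow on the apical or basolateral donor side, with or without 1 µM elacridar. Incubation was at 37°C under 5% CO2. The acceptor side was sampled at 0.5–3 h and counted by scintillation. Pe was taken from the 3 h point, without correction for marker flux. Three inserts were used per condition and averaged.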
MDR1 (P-gp, ABCB1), sequence (P08183 whole entry): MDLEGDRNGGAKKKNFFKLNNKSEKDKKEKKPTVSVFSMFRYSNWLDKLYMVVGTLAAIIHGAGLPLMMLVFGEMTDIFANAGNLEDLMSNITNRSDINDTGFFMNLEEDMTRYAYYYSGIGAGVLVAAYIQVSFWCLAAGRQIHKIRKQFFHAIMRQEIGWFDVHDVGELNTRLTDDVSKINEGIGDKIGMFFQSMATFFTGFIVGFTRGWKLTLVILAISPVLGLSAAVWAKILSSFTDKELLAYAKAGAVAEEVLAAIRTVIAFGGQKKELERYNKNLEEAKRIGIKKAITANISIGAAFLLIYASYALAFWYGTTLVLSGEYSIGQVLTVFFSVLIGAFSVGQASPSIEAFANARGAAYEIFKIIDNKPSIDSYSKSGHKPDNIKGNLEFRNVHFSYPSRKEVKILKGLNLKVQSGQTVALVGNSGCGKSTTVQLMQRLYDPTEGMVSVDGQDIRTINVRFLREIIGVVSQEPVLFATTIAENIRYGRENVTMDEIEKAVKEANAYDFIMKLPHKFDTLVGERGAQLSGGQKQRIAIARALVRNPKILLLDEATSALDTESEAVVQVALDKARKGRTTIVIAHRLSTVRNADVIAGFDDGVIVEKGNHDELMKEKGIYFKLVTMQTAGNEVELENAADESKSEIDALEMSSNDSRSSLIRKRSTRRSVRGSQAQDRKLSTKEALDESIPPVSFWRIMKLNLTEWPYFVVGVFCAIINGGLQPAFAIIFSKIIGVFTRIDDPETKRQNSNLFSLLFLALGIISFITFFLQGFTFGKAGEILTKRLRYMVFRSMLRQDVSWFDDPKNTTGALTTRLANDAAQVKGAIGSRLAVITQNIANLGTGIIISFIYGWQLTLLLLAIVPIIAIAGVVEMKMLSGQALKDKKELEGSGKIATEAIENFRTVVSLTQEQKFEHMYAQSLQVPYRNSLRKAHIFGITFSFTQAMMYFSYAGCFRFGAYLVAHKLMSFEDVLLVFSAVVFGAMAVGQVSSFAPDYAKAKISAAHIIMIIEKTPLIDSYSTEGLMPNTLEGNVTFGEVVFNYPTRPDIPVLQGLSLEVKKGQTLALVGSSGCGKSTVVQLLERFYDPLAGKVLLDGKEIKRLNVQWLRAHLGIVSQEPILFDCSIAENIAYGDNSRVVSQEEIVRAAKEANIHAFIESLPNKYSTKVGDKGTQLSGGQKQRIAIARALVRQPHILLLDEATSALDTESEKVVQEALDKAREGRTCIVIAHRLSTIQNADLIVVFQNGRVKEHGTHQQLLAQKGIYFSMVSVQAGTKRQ

Series [13] can be described thus: Prodrug conversion in 42 days old male rat liver S9 fractions assessed as paranitrophenol generation rate assessed per mg of protein per min. Format: ADME, subcellular, S9 fraction. The gist of the method: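 Control esterase activity was measured by incubating 100 µM p-nitrophenyl acetate (final) with 0.05 mg rat brain or liver S9 protein in 1.5 ml Tris-HCl pH 7.4 for 1 min at 37°C. Reactions were quenched with acetonitrile, and product was quantified by HPLC-UV against external standards. The no-protein blank rate was subtracted, and rate was expressed per mg protein per min.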

The nature of series [14]: AUC (0 to infinity) ratio in brain to plasma in non-perfused Sprague-Dawley rat at 30 mg/kg, iv. Format: ADME, organism-based. Further details: dose 30 mg/kg, route intravenous. To be noted: brain and plasma, read-out: Ratio AUC. The gist of the method:
as §1

A short description of series [15]: Prodrug conversion in 7 days old female rat brain S9 fractions assessed as oseltamivir carboxylate generation rate assessed per mg of protein per min. Format: ADME, tissue-based. The gist of the method:
(§4)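 S9 from brain or liver (rat S9 made by homogenizing tissue in ~4 ml Tris-sucrose buffer per g, supernatant after 9,000 × g at 10°C; pooled human brain and liver S9 also used), protein by bicinchoninic acid assay. Oseltamivir: triplicate, 10 μM 14C-oseltamivir final, 1.0 mg S9 protein, 100 mM Tris-HCl pH 7.4, 30 min at 37°C, quenched with TCA-acetonitrile.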

Series [16] is described as follows: Prodrug conversion in 42 days old female rat brain S9 fractions assessed as oseltamivir carboxylate generation rate assessed per mg of protein per min. Format: ADME, tissue-based. The gist of the method: as §3
A short description of series [17]: Prodrug conversion in human liver S9 fractions assessed as oseltamivir carboxylate generation rate assessed per mg of protein per min. Format: ADME, subcellular, S9 fraction. In short, it runs like this: as §4
A short description of series [18]: Prodrug conversion in commercial brain S9 fractions assessed as oseltamivir carboxylate generation rate assessed per mg of protein per min. Format: ADME. In short, it runs like this:
as §4

Series [19] can be described thus: Prodrug conversion in 42 days old male rat brain S9 fractions assessed as conversion of oseltamivir to oseltamivir carboxylate. Format: ADME, subcellular, S9 fraction. The gist of the method:
as §3

A short description of series [20]: Prodrug conversion in 42 days old male rat brain S9 fractions assessed as oseltamivir carboxylate generation rate assessed per mg of protein per min. Format: ADME, tissue-based. The gist of the method: as §3
Series [21] in a line: Prodrug conversion in commercial brain S9 fractions assessed as paranitrophenol generation rate assessed per mg of protein per min. Format: ADME.
Series [22] in a line: Prodrug conversion in 7 days old male rat brain S9 fractions assessed as conversion of oseltamivir to oseltamivir carboxylate. Format: ADME, tissue-based. The gist of the method:
as §4

Series [23] can be described thus: Prodrug conversion in 42 days old female rat liver S9 fractions assessed as conversion of oseltamivir to oseltamivir carboxylate. Format: ADME, subcellular, S9 fraction. In short, it runs like this: as §3
Series [24] in a line: Prodrug conversion in 42 days old male rat liver S9 fractions assessed as oseltamivir carboxylate generation rate assessed per mg of protein per min. Format: ADME, subcellular, S9 fraction. In short, it runs like this:
as §3

Series [25] can be described thus: Prodrug conversion assessed as oseltamivir carboxylate level in presence of Sf9 cell culture supernatant expressing human recombinant HCE2 after 30 mins. Format: ADME. To be noted: sf9, 0.5 h. The gist of the method:
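Culture supernatants from baculovirus-infected Sf9 cells (day 5–7; 1.0 mg/ml protein) were incubated in triplicate with 10 µM 14C-oseltamivir in 100 mM Tris-HCl at 37°C for 30 min. Reactions were quenched with TCA-acetonitrile, then analyzed by HPLC with fraction scintillation counting. Conversion was calculated as OC radioactivity over total radioactivity, corrected for no-enzyme hydrolysis. Wild-type virus and liver S9 served as controls.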

Series [26] in a line: Prodrug conversion in 7 days old male rat brain S9 fractions assessed as oseltamivir carboxylate generation rate assessed per mg of protein per min. Format: ADME, tissue-based. In short, it runs like this:
as §4

A short description of series [27]: Prodrug conversion in 7 days old male rat liver S9 fractions assessed as oseltamivir carboxylate generation rate assessed per mg of protein per min. Format: ADME, subcellular, S9 fraction. In short, it runs like this:
as §4

pIC50: −log10 of the molar value.

This note sets out measurements from ChEMBL document CHEMBL1687750, “Nonclinical pharmacokinetics of oseltamivir and oseltamivir carboxylate in the central nervous system” (Antimicrob Agents Chemother, 2009).

ATP-dependent translocase ABCB1, sequence (P08183 whole entry): as above

As a reminder, the Cmax is the highest concentration seen after dosing. One may read the Vdss as the apparent volume that relates the amount in the body to the concentration in plasma or blood. In the case of `CCC(CC)O[C@@H]1C=C(C(=O)O)C[C@H](N)[C@H]1NC(C)=O` [OSELTAMIVIR CARBOXYLATE], the Cmax in series [1] amounted to 6880 ng/mL; in series [3] it was 6300 ng/mL; in [5], 164 ng/g. Besides, the Vdss in [2] was 0.8 L/kg. Also, the Kp was 0.02 in series [4], 0.01 in series [6], below 0.004 in series [7] and 0.01 in series [9]. In addition, the “beta t1/2” value in series [8] was found to be 1.69 h.

The pIC50 is the IC50 on a negative log10 scale, so that one unit is a factor of ten. A low value points to a high IC50. As for `CCOC(=O)C1=C[C@@H](OC(CC)CC)[C@H](NC(C)=O)[C@@H](N)C1` [OSELTAMIVIR], the pIC50 in series [10] is 2.89. The Activity is 1.37 pmol/s in series [11]; 1446 nmol in series [13]; below 0.2 pmol/s in [15]; 0.6 pmol/min/mg in series [16]; 119 pmol/s in series [17]; 0.32 pmol/min/mg in series [18]. Moreover, the Activity in series [19] is 0.16%; in series [20], 0.52 pmol/s; in [21] it was 49 nmol; in series [22], below 0.06%; in series [23], 0.41%; in series [24] it was 2.11 pmol/s. The Activity result in [25] is listed as “Not Active”; in series [26] it was below 0.2 pmol/s; in series [27] it was 0.33 pmol/s. For the same compound, the Papp A→B in [12] was determined as 3.89 ×10⁻⁶ cm/s. Further, in series [14], the Kp was determined as 0.24.
